Reference: ChEMBL document CHEMBL5223067, “Functionalized resorcinarenes effectively disrupt the aggregation of αA66-80 crystallin peptide related to cataracts” (RSC Med Chem, 2021)
“And” between values parts separate entries of the source, which are not always exact repeats. Equal values may be shown once. The source made the active and inactive calls. The calls are words filed in the database; no cut-off is given here.

Legend:
[1] = Binding affinity to lysine in aqueous solution assessed as change in enthalpy at 1 mM by isothermal titration calorimetry
Summary of the method: (§1)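 ITC at 298 K: sample cell filled with one partner at 1 mM, titrant at 15 mM in syringe, computer-automated injections. Blank titrations into plain solvent subtracted to remove heats of dilution. Data fitted to a 1:1 (one-site) binding model to give K, ΔH and ΔS.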

[2] = Binding affinity to histidine in aqueous solution assessed as association constant at 1 mM by isothermal titration calorimetry; summary of the method: as §1
[3] = Binding affinity to histidine in aqueous solution assessed as gibbs free energy change at 1 mM by isothermal titration calorimetry; summary of the method: as §1
[4] = Binding affinity to arginine in aqueous solution assessed as change in entropy at 1 mM by isothermal titration calorimetry
Summary of the method: (§2)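 ITC at 298 K. The sample cell holds one partner at 1 mM and the syringe holds titrant at 15 mM, added by automated injections. Titrations were run in water and in 10 mM Tris buffer pH 7.4. Blank titrations into plain solvent were subtracted to correct for heats of dilution. The data were fitted to a 1:1 (one-site) binding model to give K, ΔH and ΔS.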

[5] = Binding affinity to lysine in aqueous solution assessed as gibbs free energy change at 1 mM by isothermal titration calorimetry; summary of the method: as §1
[6] = target: T1, Alpha-crystallin A chain (Homo sapiens) (UniProt P02489); test: Inhibition of alphaA (66 to 80 residues) crystallin peptide aggregation assessed as decrease in peptide-receptor complex and measured after 72 hrs by ESI-MS analysis
T1 sequence (whole entry): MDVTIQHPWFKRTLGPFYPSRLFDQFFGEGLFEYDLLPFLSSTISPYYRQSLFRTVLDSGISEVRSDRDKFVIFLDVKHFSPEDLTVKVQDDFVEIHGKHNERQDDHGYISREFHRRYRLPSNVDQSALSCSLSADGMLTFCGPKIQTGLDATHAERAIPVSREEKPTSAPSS
Summary of the method: (§3)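 Peptide and host (10 mM aqueous stocks) were mixed in equal parts to 5 mM each. Mixtures were diluted in ESI buffer (50% methanol, 49% water, 1% acetic acid) and analysed by positive-mode ESI-MS, either within 2 h of mixing or after incubation for 72+ h at 37 °C followed by 100-fold dilution.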

[7] = Binding affinity to histidine in aqueous solution assessed as change in entropy at 1 mM by isothermal titration calorimetry; summary of the method: as §2
[8] = target: T1, Alpha-crystallin A chain (Homo sapiens); test: Inhibition of alphaA (66 to 80 residues) crystallin peptide aggregation assessed as decrease in peptide-receptor complex and measured upto 2 hrs by ESI-MS analysis; summary of the method: as §3
[9] = Binding affinity to arginine in aqueous solution assessed as change in enthalpy at 1 mM by isothermal titration calorimetry; summary of the method: as §1
[10] = target: T1, Alpha-crystallin A chain (Homo sapiens); test: Binding affinity to alphaA (66 to 80 residues) crystallin peptide in aqueous solution assessed as association constant at 1 mM by isothermal titration calorimetry; summary of the method: as §1
[11] = Binding affinity to histidine in deuterium oxide solution assessed as change in complexation induced chemical shift at 2 mM by 1H NMR analysis
[12] = target: T1, Alpha-crystallin A chain (Homo sapiens); test: Inhibition of alphaA (66 to 80 residues) crystallin peptide aggregation assessed as amorphous small protein aggregates at 1:1 peptide to ligand ratio incubated for 7 days by transmission electron microscopy; settings: time 7.0 day
Summary of the method: (§4)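 Peptide incubated with receptor at 1:1 or 5:1 ratio for 7 days at 37 °C. A 10 μL aliquot taken on day 7 was loaded onto Formvar-carbon coated 200 mesh nickel grids and allowed to absorb for 2 h. Grids were washed three times with deionized water and blotted dry. Peptide-alone control; duplicate grids per sample; imaged by TEM.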

[13] = Binding affinity to lysine in aqueous solution assessed as association constant at 1 mM by isothermal titration calorimetry; summary of the method: as §1
[14] = Binding affinity to lysine in deuterium oxide solution assessed as change in complexation induced chemical shift at 2 mM by 1H NMR analysis
[15] = target: T1, Alpha-crystallin A chain (Homo sapiens); test: Inhibition of alphaA (66 to 80 residues) crystallin peptide aggregation assessed as decrease in average diameter size distribution at 1:1 peptide to ligand ratio incubated for 7 days by dynamic light scattering (Rvb=12000+/-1500 nm); settings: time 7.0 day
[16] = target: T1, Alpha-crystallin A chain (Homo sapiens); test: Binding affinity to alphaA (66 to 80 residues) crystallin peptide in aqueous solution assessed as change in enthalpy at 1 mM by isothermal titration calorimetry; summary of the method: as §1
[17] = target: T1, Alpha-crystallin A chain (Homo sapiens); test: Binding affinity to alphaA (66 to 80 residues) crystallin peptide in aqueous solution assessed as change in entropy at 1 mM by isothermal titration calorimetry; summary of the method: as §1
[18] = target: T1, Alpha-crystallin A chain (Homo sapiens); test: Binding affinity to alphaA (66 to 80 residues) crystallin peptide in aqueous solution assessed as gibbs free energy change at 1 mM by isothermal titration calorimetry; summary of the method: as §1
[19] = Binding affinity to arginine in aqueous solution assessed as gibbs free energy change at 1 mM by isothermal titration calorimetry; summary of the method: as §1
[20] = Binding affinity to lysine in aqueous solution assessed as change in entropy at 1 mM by isothermal titration calorimetry; summary of the method: as §2
[21] = target: T1, Alpha-crystallin A chain (Homo sapiens); test: Inhibition of alphaA (66 to 80 residues) crystallin peptide aggregation at peptide to ligand ratio of 0.2 to 5:1 incubated for 7 days by fluorescence aggregation assay; settings: time 7.0 day
Summary of the method: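 5360 μM peptide in 10 mM Tris was mixed with receptor at 0.2:1 to 10:1 receptor:peptide ratios and incubated 7 days at 37 °C. Proteostat dye was added (1 μL per 10 μL sample) with positive/negative dye controls. Fluorescence was read at 25 °C. Triplicates; percent inhibition plotted vs log[concentration] to derive IC50.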

[22] = Binding affinity to histidine in aqueous solution assessed as change in enthalpy at 1 mM by isothermal titration calorimetry; summary of the method: as §1
[23] = Binding affinity to aspartic acid in deuterium oxide solution assessed as change in complexation induced chemical shift at 2 mM by 1H NMR analysis
[24] = Binding affinity to arginine in aqueous solution assessed as association constant at 1 mM by isothermal titration calorimetry; summary of the method: as §1
[25] = target: T1, Alpha-crystallin A chain (Homo sapiens); test: Inhibition of alphaA (66 to 80 residues) crystallin peptide aggregation assessed decrease in large fibrillar aggregation at 1:1 peptide to ligand ratio incubated for 7 days by transmission electron microscopy; settings: time 7.0 day; summary of the method: as §4
[26] = Binding affinity to arginine in deuterium oxide solution assessed as change in complexation induced chemical shift at 2 mM by 1H NMR analysis
[27] = Binding affinity to aspartic acid in aqueous solution assessed as change in entropy at 1 mM by isothermal titration calorimetry; summary of the method: as §2
[28] = Binding affinity to aspartic acid in aqueous solution assessed as association constant at 1 mM by isothermal titration calorimetry; summary of the method: as §1
[29] = Binding affinity to aspartic acid in aqueous solution assessed as change in enthalpy at 1 mM by isothermal titration calorimetry; summary of the method: as §1
[30] = Binding affinity to aspartic acid in aqueous solution assessed as gibbs free energy change at 1 mM by isothermal titration calorimetry; summary of the method: as §1

Row | SMILES | deltaH [1] [kcal/mol] | Ka [2] | deltaG [3] | TdeltaS [4] [kcal/mol] | inhibition [6] | TdeltaS [7] [kcal/mol] | inhibition [8] | Ka [10] | Activity [11] | inhibition [12] | Activity [14] | Activity [15] [nm] | deltaH [16] [kcal/mol] | TdeltaS [17] [kcal/mol] | deltaG [18] | inhibition [21] | deltaH [22] [kcal/mol] | Activity [23] | inhibition [25] | Activity [26] | other results
1 | O=S(=O)(O)CCCc1cc(C(CCS(=O)(=O)O)c2cc(C(CCS(=O)(=O)O)c3cc(C(CCS(=O)(=O)O)c4ccc(O)cc4O)c(O)cc3O)c(O)cc2O)c(O)cc1O (centres undefined) | -6.74 | 3.44 10^3/M | -4.8 kcal/mol | -10.2 | inactive | 3.75 | inactive | 380 10^3/M | inactive | Active | Active | 3740 | -3.23 | 4.38 | -7.61 kcal/mol and -7.6 kcal/mol | Dose-Dependent Effect | -1.05 | inactive | Active | Active | deltaG [5]: -4.98 kcal/mol and -4.97 kcal/mol; deltaH [9]: -15.2 kcal/mol; Ka [13]: 4.45 10^3/M; deltaG [19]: -4.9 kcal/mol; TdeltaS [20]: -1.76 kcal/mol; Ka [24]: 3.64 10^3/M
2 | CCCc1cc(C(CC)c2cc(C(CC)c3cc(C(CC)c4ccc(O)c(CS(=O)(=O)O)c4O)c(O)c(CS(=O)(=O)O)c3O)c(O)c(CS(=O)(=O)O)c2O)c(O)c(CS(=O)(=O)O)c1O (centres undefined) | -12.1 | 2.94 10^3/M | -9.5 kcal/mol and -9.51 kcal/mol | -10.4 | inactive | 6.91 | inactive | 1360 10^3/M | inactive | Active | Active | 1920 | -8.28 | 0.092 | -8.37 kcal/mol | Dose-Dependent Effect | -2.59 | inactive | Active | Active | deltaG [5]: -5.62 kcal/mol; deltaH [9]: -15.7 kcal/mol; Ka [13]: 5.89 10^3/M; deltaG [19]: -5.27 kcal/mol and -5.28 kcal/mol; TdeltaS [20]: -6.45 kcal/mol; Ka [24]: 7.27 10^3/M
3 | OCCCCc1cc(C(CCCO)c2cc(C(CCCO)c3cc(C(CCCO)c4ccc(O)c(CNCc5ccccc5)c4O)c(O)c(CNCc4ccccc4)c3O)c(O)c(CNCc3ccccc3)c2O)c(O)c(CNCc2ccccc2)c1O (centres undefined) | – | 14.9 10^3/M | -5.69 kcal/mol | – | Active | -1.84 | Active | 2.4 10^3/M | Active | Active | Active | 202 | 4.89 | 9.48 | -4.59 kcal/mol | Dose-Dependent Effect | -7.53 | Active | Active | Active | TdeltaS [27]: 2.9 kcal/mol; Ka [28]: 7.3 10^3/M; deltaH [29]: -1 kcal/mol; deltaG [30]: -3.9 kcal/mol
